Bioassay records from PubChem.
STAT1 blocker: STAT1 signaling inhibitors, primary screen, cell-based, HTS, luciferase reporter | NIH 3T3 STAT1-luciferase reporter, IFN-gamma, luminescence | 200,000 compounds, 0.35% hits | inhibition, % at 5.5 µM;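 active = inhibition above a set limit, the mean inhibition across all tested compounds plus 3 SD, cut at about 34% in these data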;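 also: 0% = IFN-gamma with DMSO and 100% = IFN-gamma with 300 µM nifuroxazide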
STAT3 inh-1: IL-6 driven STAT3 reporter inhibitors, primary screen, U3A cells, luciferase, luminescence, MLSCN library; inhibition, % at 5.5 µM; IL-6 STAT3-luciferase reporter; host cell line lacks STAT1; 190,000 compounds, 0.89% hits;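 active = inhibition above the mean inhibition across all screened compounds plus 3 SD, cut at about 44% in these data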;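 also: 0% = DMSO only wells and 100% = 100 µM nifuroxazide control wells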
NF-kB neuron act: activators of NF-kB expression in neurons, primary screen, cell-based, HTS | fold change at 12.5 µM | human neuronal cells, NF-kB reporter expression; active compounds read high | AID 1239, 2008 | 190,000 compounds, 1.6% hits; in the data active = fold change above about 3.3
STAT3 act: IL-6 driven STAT3 reporter potentiators, primary screen, U3A cells, luciferase, luminescence, MLSCN library; 190,000 compounds, 0.91% hits; AID 871, 2007; IL-6 STAT3-luciferase reporter; 100% = signal with IL-6 EC80 alone; activation (% of control), % at 5.6 µM;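 active = activation above the screen-wide mean of compound activation plus 3 SD, cut at about 130% in these data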;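 also: 0% = background luminescence of wells with medium and substrate only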
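Test system: Human STAT1-deficient U3A cells with stable STAT3-luciferase reporter | Also added: Interleukin-6, 33 ng/mL | Timing: Compound pre-incubation 1 h before IL-6, then 6 h stimulation at 37 °C | Technique: Luciferase reporter luminescence | Read-out: Percent of IL-6-only median luminescence | Benchmarks: IL-6-only wells as 100% reference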
STAT1 activator: STAT1 signaling activators, primary screen, cell-based, HTS, luciferase reporter; NIH 3T3 STAT1-luciferase reporter, IFN-gamma, luminescence; 100% = IFN-gamma alone, no compound; activation (% of control), % at 5.5 µM; 200,000 compounds, 2.6% hits; AID 932, 2007;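 active = activation above the screen-wide mean activation plus 3 SD, cut at about 130% in these data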;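 also: raw ratio to IFN-gamma control signal so 100% means no change and 0% no light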
APP 5'UTR act: activators of APP 5'UTR luciferase reporter, primary screen, SH-SY5Y cells. SH-SY5Y APP 5'UTR luciferase reporter, luminescence; zero percent = DMSO vehicle wells. 190,000 compounds, 1% hits. AID 1276, 2008. activation, % at 2 µM;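 active = activation above a set limit, based on mean plus 3 SD of controls, cut at about 140% in these data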
STAT3 inh-2: STAT3 reporter inhibitors, retest of hits, confirmation, U3A cells, luciferase, luminescence; 1,200 compounds, 45% hits; shares compounds with STAT3 inh-1; inhibition, % at 5.7 µM; IL-6 STAT3 luciferase reporter; cell line lacks STAT1;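 active = inhibition above the hit cutoff computed for the primary STAT3 screen, cut at about 44% in these data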;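 also: 0% = IL-6 plus DMSO and 100% = IL-6 plus nifuroxazide control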
NFkB inh 2: NF-kB reporter inhibitors in human cells, confirmation, counter-screen for STAT3 inhibitor project, cell-based, HEK293T, luciferase, TNF-alpha stimulus | TNF-alpha induced | AID 1308, 2008 | inhibition, % at 5.7 µM | 1,200 compounds, 36% hits | shares compounds with STAT3 inh-1;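 active = inhibition above the mean of solvent-only control wells plus 3 SD, cutoff set per campaign, cut at about 13% in these data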;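 also: 0% = TNF-alpha with DMSO and 100% = TNF-alpha with MG high control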
STAT1 inh STAT3c: STAT1 reporter inhibitors, IFN-gamma induced, confirmation, counter-screen for STAT3 inhibitor project, cell-based, NIH 3T3, luciferase luminescence; inhibition, % at 5.7 µM; NIH 3T3 STAT1-luciferase reporter; shares compounds with STAT3 inh-1; AID 1317, 2008; 1,200 compounds, 27% hits;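 active = inhibition above the mean plus 3 SD of solvent-only control wells, limit set per screening run, cut at about 16% in these data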;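 also: 0% = DMSO with IFN-gamma and 100% = nifuroxazide control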
Starred values were filed as active, the others as inactive; . = no result given. Sampled rows, rich in hits. Any-hit rate of the full collection: about 5.1%.

SMILES	STAT1 blocker	STAT3 inh-1	NF-kB neuron act	STAT3 act	STAT1 activator	APP 5'UTR act	STAT3 inh-2	NFkB inh 2	STAT1 inh STAT3c
COc1ccc(C2=NN(C(=O)CN3CCCCC3)C(c3ccc(C)cc3)C2)cc1 (stereo not drawn)	-3	-1	0.85	105	100	9	.	.	.
N#C/C(=C\Nc1ccc2c(c1)OCCO2)c1nc(-c2ccccc2)cs1	-6	2	1.2	102	106	10	.	.	.
Cc1ccccc1OCCCCn1cnc2ccccc21	9	61*	1.1	50	93	22	52*	12	14
CCCn1c(CN(C)Cc2ccccc2)nc2c1c(=O)n(C)c(=O)n2C	20	46*	0.66	64	81	7	29	4	14
CC(=O)N1CCc2cc(S(=O)(=O)Nc3cccc(C(F)(F)F)c3)ccc21	21	44*	0.55	63	81	-21	39	2	19*
Cc1ccc(C(=O)/C=C/Nc2cccc(O)c2)cc1	7	94*	13*	24	92	138*	90*	32*	34*
O=C(NCCc1ccc(Cl)cc1)c1cccnc1	-2	-10	1.2	109	102	22	.	.	.
CCN(C1CCCCC1)S(=O)(=O)c1ccc(S(=O)(=O)NCc2ccncc2)cc1	21	62*	0.86	51	81	19	43	15*	25*
c1ccc(-c2cn3c4c(sc3n2)CCCC4)cc1	27	82*	1.6	33	75	88	59*	50*	12
COc1cccc(C(=O)Nc2ccc(NC(=O)C(C)(C)C)cn2)c1	16	58*	1.9	55	85	138*	8	-14	-67
COc1ccc(C2C(C(=O)OCC(=O)Nc3ccc(C)cc3)CCC(=O)N2c2ccc(OC)cc2)cc1 (stereo not drawn)	-1	-1	0.91	104	101	18	.	.	.
O=C(OCC1OC(n2cnc3c(N(C(=O)c4ccccc4)C(=O)c4ccccc4)ncnc32)C(O)C1F)c1ccccc1 (stereo not drawn)	3	-11	0.8	111	98	-3	.	.	.
CC(=O)Nc1ccc(S(=O)(=O)Nc2nc3ccc(C)cc3s2)cc1	-5	8	1.1	96	104	5	.	.	.
COC(=O)c1nc2cc(C)ccn2c1F	4	2	1.3	99	97	41	.	.	.
Fc1ccc(-c2nnc(-c3ccc(Cl)cc3Cl)o2)cc1	12	70*	3.2	45	90	141*	37	6	-66
NC(=O)N1CCC2(CC1)NC(=O)N(c1ccccc1)N2	-1	5	1.1	99	100	12	.	.	.
COc1ccc2c(c1)c1nnc(SCC(=O)N3C(C)CCCC3C)nc1n2C (stereo not drawn)	-5	8	0.43	95	105	7	.	.	.
COc1cc([N+](=O)[O-])ccc1N=Nc1c(N)[nH]n(-c2ccccc2)c1=O	2	5	1.1	97	97	1	.	.	.
Cc1cccc(Nc2ncnc3nc[nH]c23)c1	-11	-1	1.7	105	109	14	.	.	.
CCCCCCn1c2c(c(=N)c3c1CCC3)CCC2	34	81*	0.71	36	70	16	82*	35*	27*
COCCNC(=O)C(c1ccc(C)o1)N(C(=O)c1snc(C(N)=O)c1N)c1ccc(C)c(C)c1 (stereo not drawn)	-2	-11	0.94	114	102	-18	.	.	.
CC(=O)Nc1ccccc1OCC(=O)c1cc(C)n(Cc2cccs2)c1C	7	79*	0.47	37	95	17	84*	27*	-16
